From ChEMBL document CHEMBL1154438, “Synthesis, spectral studies and antiamoebic activity of new 1-N-substituted thiocarbamoyl-3-phenyl-2-pyrazolines” (Eur J Med Chem, 2009) come the findings set out here.

Molecules are shown by their SMILES. pIC50: −log10 of the molar value.

In this test the test system is Entamoeba histolytica. Briefly: Antiamoebic activity against Entamoeba histolytica HM-1:IMSS after 72 hrs by microdilution assay. The class given is functional, organism-based. A digest of the protocol:
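E. histolytica trophozoites grown in TYIS-33 medium; compounds dissolved in DMSO and diluted in medium to a 1 mg/mL stock, then two-fold serial dilutions in wells. Inoculum 1.7 × 10⁴ organisms/well, gassed with nitrogen, 37 °C for 72 h. Cells methanol-fixed and eosin-stained, dye released with 0.1 N NaOH, OD 490 nm read. Percent inhibition versus log dose, IC50 from linear regression.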
(In general: Dilution methods test growth across graded concentrations, often in twofold steps.)
Regarding `Cc1ccc(NC(=S)N2CCC(c3cccc(Cl)c3)=N2)cc1`, the pIC50 (in general, −log10 of the IC50, conventionally taken in molar units) was 5.62.

In turn, `Cc1ccc(NC(=S)N2CCC(c3cccc(Br)c3)=N2)cc1` had a pIC50 of 5.27.

The compound `Fc1ccc(NC(=S)N2CCC(c3cccc(Br)c3)=N2)c(F)c1` had a pIC50 of 6.17.

The compound `Fc1ccc(NC(=S)N2CCC(c3cccc(Cl)c3)=N2)c(F)c1` had a pIC50 of 6.29.

`Cc1ccccc1NC(=S)N1CCC(c2cccc(Cl)c2)=N1` had a pIC50 of 5.77.

Turning to `CN(C(=S)N1CCC(c2cccc(Br)c2)=N1)C1CCCCC1`, the pIC50 is 5.28.

As for `Fc1ccc(NC(=S)N2CCC(c3ccccc3)=N2)c(F)c1`, the pIC50 is 5.75.

For the compound `Cc1ccc(NC(=S)N2CCC(c3ccccc3)=N2)cc1`, the pIC50 is 5.02.

`S=C(N1CCC(c2cccc(Cl)c2)=N1)N1CCCc2ccccc21` gave a pIC50 of 5.75.

In the case of `CN(Cc1ccccc1)C(=S)N1CCC(c2cccc(Cl)c2)=N1`, the pIC50 is 5.54.

Turning to `CN(Cc1ccccc1)C(=S)N1CCC(c2cccc(Br)c2)=N1`, the pIC50 is 5.35.

In turn, `S=C(N1CCCC1)N1CCC(c2cccc(Cl)c2)=N1` gave a negative logarithm of the IC50 (pIC50) of 5.64.

Turning to `S=C(NC1C2CC3CC(C2)CC1C3)N1CCC(c2ccccc2)=N1` (stereo not given), the pIC50 was 5.75.

In the case of `Cc1cccc(NC(=S)N2CCC(c3cccc(Cl)c3)=N2)c1`, the pIC50 was 5.55.

The compound `S=C(NC1C2CC3CC(C2)CC1C3)N1CCC(c2cccc(Cl)c2)=N1` (stereo not given) showed a pIC50 of 6.33.

The compound `Cc1cccc(NC(=S)N2CCC(c3cccc(Br)c3)=N2)c1` showed a pIC50 of 5.47.

Regarding `CN(Cc1ccccc1)C(=S)N1CCC(c2ccccc2)=N1`, the pIC50 was 5.14.

`S=C(N1CCCCCC1)N1CCC(c2cccc(Cl)c2)=N1` had a pIC50 of 6.05.

The compound `S=C(N1CCCC1)N1CCC(c2cccc(Br)c2)=N1` gave a pIC50 of 5.55.

In the case of `Cc1ccccc1NC(=S)N1CCC(c2cccc(Br)c2)=N1`, the pIC50 was 5.42.

Compound `S=C(N1CCCCCC1)N1CCC(c2ccccc2)=N1` gave a pIC50 of 5.36.

`CN(C(=S)N1CCC(c2cccc(Cl)c2)=N1)C1CCCCC1` gave a pIC50 of 5.43.

As to `Cc1cccc(NC(=S)N2CCC(c3ccccc3)=N2)c1`, the pIC50 is 5.30.

Compound `S=C(N1CCC(c2ccccc2)=N1)N1CCCc2ccccc21` gave a pIC50 of 5.21.

Take `Cc1ccccc1NC(=S)N1CCC(c2ccccc2)=N1`: the pIC50 was 5.32.

`CN(C(=S)N1CCC(c2ccccc2)=N1)C1CCCCC1` gave a pIC50 of 5.23.

As to `S=C(N1CCCCCC1)N1CCC(c2cccc(Br)c2)=N1`, the pIC50 was 5.96.

In turn, `S=C(N1CCCC1)N1CCC(c2ccccc2)=N1` had a pIC50 of 5.43.

Turning to `S=C(N1CCC(c2cccc(Br)c2)=N1)N1CCCc2ccccc21`, the pIC50 was 5.56.

`S=C(NC1C2CC3CC(C2)CC1C3)N1CCC(c2cccc(Br)c2)=N1` (stereo not given) had a pIC50 of 6.24.
